Screening results deposited in PubChem by Broad Institute.
E-selectin induc: E-selectin induction on HUVECs; P16581; HUVEC E-selectin immunofluorescence imaging; normalized: neutral wells 0, TNF-alpha wells 100; activation, % at 7.58 µM; hit rate 0.37% among 260,000;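 active = mean E-selectin-positive cell signal at least 10% of the positive control, reached in at least 60% of replicates, without over 20% cell loss; inconclusive = no rule given, readout overlaps actives, possibly toxicity-flagged; inactive = the rest, including those meeting only one limit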
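Assay system: HUVEC primary endothelial cells. Input: 3,000 HUVEC seeded per well. Doses: one compound dose added by pin transfer. Read-out basis: % PE-positive cells. Benchmarks: TNF-alpha high, DMSO low. Detection: immunofluorescence imaging. Buffer or medium: EGM-2, gelatin.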
RAD52 inh: inhibitors of human RAD52 DNA annealing. P43351. recombinant RAD52 DNA annealing, FRET fluorescence. inhibition, % at 18.7 µM. hit rate 0.46% among 360,000. AID 651710;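 active = every replicate showing at least 50% inhibition; inconclusive = mean inhibition at least 50% but not in every replicate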
Target sequence (P43351 whole entry, looked up): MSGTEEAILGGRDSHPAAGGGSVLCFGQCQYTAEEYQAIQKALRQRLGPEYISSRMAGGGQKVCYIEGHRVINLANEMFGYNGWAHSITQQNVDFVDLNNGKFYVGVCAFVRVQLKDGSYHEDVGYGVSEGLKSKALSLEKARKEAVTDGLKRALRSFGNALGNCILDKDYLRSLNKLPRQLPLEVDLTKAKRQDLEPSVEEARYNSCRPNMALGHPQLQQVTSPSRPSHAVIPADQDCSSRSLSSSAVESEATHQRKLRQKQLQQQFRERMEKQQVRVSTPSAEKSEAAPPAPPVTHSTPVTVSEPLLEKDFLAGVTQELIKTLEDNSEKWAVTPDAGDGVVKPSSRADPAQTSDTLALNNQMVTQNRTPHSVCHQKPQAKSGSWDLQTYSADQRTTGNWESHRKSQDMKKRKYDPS
PglD inh: blocks C. jejuni PglD acetyltransferase activity; purified PglD enzyme, DTNB colorimetric CoA detection; inhibition, % at 12.5 µM; hit rate 0.098% among 360,000; in the data active = inhibition above about 16%, passing the limit was not always enough; inconclusive = no clear call, values can overlap the other calls
Ecoli rRNA inh: inhibits bacterial ribosomal RNA function over humanized ribosomes; hit rate 1.6% among 350,000; GFP signal change (wild-type ribosome), % (test concentration not listed); E. coli WT GFP vs humanized-ribosome RFP mutants, fluorescence, 24 h; hits give low values; DMSO median 0, no signal -100;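 active = significant combined selectivity score with lowered wild-type GFP, culture density cut under 30%, mutant RFP and density less affected; inactive = any of these conditions unmet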
Xi reactivation: reactivates the inactive X chromosome in mouse fibroblasts. XiGFP mouse fibroblasts, % GFP-positive cells imaging, 3 d; cells co-treated with 5-aza-dC sensitizer; scaled so ellipticine positive control = 100%. activation, % at 7.58 µM. hit rate 0.055% among 360,000. AID 743238;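 active = mean normalized replicate activation at least 10% and every replicate at or above 10%; inconclusive = only one of the two criteria met; inactive = mean below 10% and not all replicates reach 10%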;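 also: 0% = median of on-plate neutral control wells and 100% = ellipticine 6 µM median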
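assay system = SV40-immortalized XiGFP fibroblast cells, line 68-5-11 | buffer or medium = DMEM plus 5-aza-dC sensitizer | doses = single-point pinned compound dosing | times = 3-day compound exposure, then 15 min fixation at room temperature | benchmarks = positive control ellipticine, 6 µM final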
RAD54 inh: inhibitors of human RAD54 branch migration; Q92698; RAD54 Holliday junction branch migration, FAM/BHQ fluorescence; inhibition, % at 10.4 µM; hit rate 0.14% among 360,000; AID 602329;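 active = mean normalized replicate activity at least 40 and at least half of replicates scoring 40 or more; inconclusive = only one of the two criteria met; inactive = mean below 40 and under half of replicates reaching 40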;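 also: 0% = median of neutral control wells and 100% = median of positive control wells; inhibitors cause a drop in the FAM fluorescence signal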
Rad54 DNA ctr: counter-screen for Rad54 inhibitors: DNA binding compounds; shares compounds with RAD54 inh; Acridine orange-DNA displacement, fluorescence polarization, 20 min; AC50, µM (top dose mostly 35 µM), without a hit: at the top dose activity change, negative = DNA binding; hit rate 8% among 460;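 active = signal drop giving an AC50 within twice the top valid tested concentration of each sample, actives reach about 35 µM in these data; inactive = activity opposite to expected, plus the rest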;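 also: polarization loss reports compound binding to salmon sperm DNA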
* marks the source's active call; other numbers are inactive results; i = inactive; ? = inconclusive; nt = not tested or not shown. The list is not random: actives were taken first. Their share in the collection is about 2%.

SMILES | E-selectin induc | RAD52 inh | PglD inh | Ecoli rRNA inh | Xi reactivation | RAD54 inh | Rad54 DNA ctr
COc1ccc(CN(C)C[C@@H]2OCCCC[C@@H](C)Oc3ccc(NS(=O)(=O)c4ccc(Cl)cc4)cc3C(=O)N([C@@H](C)CO)C[C@H]2C)cc1 | nt | 49.5 | -3.3 | 6.3 | 0.0 | -3.1 | nt
O=C(C[C@H]1C[C@@H]2c3cc(NC(=O)NC4CCCCC4)ccc3O[C@@H]2[C@@H](CO)O1)NCc1ccncc1 | 0.2 | 11.5 | 2.7 | 4.8 | 0.0 | -1.8 | nt
CC(=O)Nc1ccc2nc(NC(=O)c3cccnc3)sc2c1 | nt | -15.0 | nt | 31.9 | -0.1 | nt | nt
CCOC(=O)c1cc(-c2ccncc2)nc2c1c(C)nn2-c1ccccn1 | nt | nt | -0.9 | nt | nt | 65.2* | -8.4%
CC(C)CC#Cc1cnc2c(c1)C(=O)N([C@@H](C)CO)C[C@@H](C)[C@H](CN(C)C(=O)c1cccc(F)c1)O2 | 0.0 | nt | nt | -0.6 | -0.8 | nt | nt
Cc1nnc(SCc2ccc(Cl)c(Cl)c2)s1 | -0.1 | -9.3 | nt | nt | -0.1 | nt | nt
CCN1CCN(CCCNC(=O)c2cc3cc4ccc(OC)cc4nc3o2)CC1 | nt | nt | -3.7 | nt | nt | 56.2* | -22.3%
Cc1noc(C)c1S(=O)(=O)Nc1ccc2c(c1)C(=O)N([C@@H](C)CO)C[C@@H](C)[C@H](CN(C)Cc1ccccc1)OCCCC[C@H](C)O2 | 0.0 | 1.9 | -1.6 | -1.6 | 0.1 | -4.1 | nt
COC(=O)c1c(NC(=O)c2ccco2)sc2c1CCN(C(C)C)C2 | 0.2 | 30.5 | -9.0 | 14.7 | -0.1 | 61.8* | -8.7%
COc1ccccc1NC(=O)CNC(c1ccccc1)c1ccccc1 | -7.9 | 2.5 | -4.4 | -8.1 | 0.3 | -2.3 | nt
CN(C)C(=O)C[C@H]1CC[C@@H]2[C@@H](COc3ccc(NC(=O)C4CCC4)cc3C(=O)N2C)O1 | 0.0 | 4.5 | nt | 0.1 | 0.0 | nt | nt
CCN(CC)CCCNC(=O)c1cc2c(-c3ccc(Cl)cc3)nn(C)c2s1 | nt | 45.2 | -8.5 | -1.9 | 0.1 | ? | 5.6%
COc1ccc(N(C(=O)c2ccco2)C(C(=O)NC2CCCC2)c2ccncc2)cc1 (stereo unspecified) | 0.0 | 0.2 | -6.4 | 1.8 | 0.0 | -2.8 | nt
C[C@H](CO)N1C[C@H](C)[C@H](CN(C)C(=O)NC2CCCCC2)Oc2c(NC(=O)Nc3ccc(F)cc3)cccc2C1=O | -5.5 | -6.0 | 2.7 | -4.8 | -0.2 | 1.1 | nt
O=C(NCCN1CCCC1)[C@@H]1[C@@H](CO)[C@@H]2Cn3c(cccc3=O)[C@@H]2N1C(=O)c1ccccc1 | -0.2 | -25.9 | -2.3 | 2.7 | 0.2 | 9.2 | nt
O=C(NC1CCC1)[C@H]1[C@H](CO)[C@H]2Cn3c(ccc(-c4ccccc4F)c3=O)[C@H]2N1Cc1ccccn1 | 1.7 | -11.5 | nt | -0.5 | 1.1 | nt | nt
Cc1[nH]ccc2c1[nH]c1cc(=O)ccc12 | 1.0 | 41.5 | -11.3 | 12.3 | 0.0 | 68.4* | -12.2%
CN1CCc2[nH]c3ccc(C(=O)NN)cc3c2C1 | nt | nt | -0.7 | nt | nt | 66.9* | 2.5%
CN1CCN(C(=O)C[C@@H]2CC[C@H](NS(=O)(=O)c3cccc(F)c3)[C@H](CO)O2)CC1 | 0.0 | -7.0 | -0.4 | 0.8 | -0.6 | -4.3 | nt
COc1ccc2[nH]c3c(=O)n(CCN4CCOCC4)cnc3c2c1 | -0.2 | -5.2 | 1.0 | 2.1 | -0.2 | 1.0 | nt
CCCCNC(=O)c1cc2c(=O)n3cccc(C)c3nc2n(Cc2ccccc2)c1=N | nt | 18.9 | -8.5 | 12.1 | nt | 29.8 | nt
Cc1ccc2c3c(cccc13)-c1ccccc1C2=O | nt | -52.9 | 0.3 | -12.3 | 0.0 | -7.4 | nt
COc1ccc2c(c1)c1ncn(CCN3CCCC3)c(=O)c1n2C | nt | nt | 1.2 | nt | nt | 59.2* | 3.3%
COCC(=O)Nc1ccc2c(c1)OC[C@H](C)N(C(=O)c1ccccn1)C[C@@H](C)[C@@H](OC)CN(C)C2=O | -0.1 | nt | -1.8 | 0.3 | 0.3 | -17.2 | nt
CN1c2ccc(C#Cc3cccnc3)cc2[C@@H]2[C@@H](CCN2S(=O)(=O)c2ccccc2F)[C@@H]1CO | 0.4 | 1.0 | -10.0 | -3.1 | 0.1 | -12.1 | nt
SMILES | E-selectin induc | RAD52 inh | PglD inh | Ecoli rRNA inh | Xi reactivation | RAD54 inh | Rad54 DNA ctr
CC(C)N1CCc2c(sc(NC(=O)c3ccc(C(=O)c4ccccc4)cc3)c2C(N)=O)C1 | 0.0 | -66.4 | 8.1 | -52.3 | 2.0 | 50.5* | -8.6%
CCN(CC)CC(=O)Nc1cccc2c1C(=O)c1ccccc1C2=O | nt | nt | 7.5 | nt | 0.0 | 70.4* | 2.0%
Cc1cccn2c(=O)c3cc(C(=O)NCCc4ccccc4)c(=N)n(CCCn4ccnc4)c3nc12 | nt | nt | -17.3 | nt | nt | 51.8* | -3.6%
CCCNC(=O)[C@@H]1[C@@H](CO)[C@@H]2Cn3c(cccc3=O)[C@@H]2N1Cc1ccccc1Cl | -0.9 | -9.8 | -2.6 | -1.4 | 0.1 | 1.7 | nt
Cc1ccc(S(=O)(=O)N2CCOCC2)c(C)c1NS(C)(=O)=O | -0.4 | nt | -123.1 | nt | 0.4 | ? | 0.2%
NCc1csc(Nc2nncc3ccccc23)n1 | 0.1 | 29.9 | -5.7 | 12.1 | 0.0 | 74.6* | -7.8%
CCC(=O)N1[C@@H](CO)[C@@H](c2ccc(-c3ccc(C#N)cc3)cc2)C12CN(C(C)=O)C2 | 0.0 | -6.1 | nt | -2.4 | 0.0 | nt | nt
COc1ccc(OCCCCN(C)Cc2ccccc2)cc1 | nt | -13.5 | -1.3 | 11.8 | 0.0 | 6.2 | nt
O=S(=O)(NC1CCN(Cc2ccccc2)CC1)c1ccc2ccccc2c1 | 2.5 | -15.9 | nt | -12.6 | 0.0 | nt | nt
COc1ccc(S(=O)(=O)Nc2cccc3c2O[C@@H](CN(C)Cc2ccc(Cl)c(Cl)c2)[C@H](C)CN([C@@H](C)CO)C3=O)cc1 | 0.1 | nt | nt | -4.3 | 0.1 | nt | nt
CCOc1ccccc1-n1c(=S)sc2c(=O)n(-c3ccc(C)cc3)c(=S)[nH]c21 | 0.7 | -11.7 | nt | 6.9 | 0.0 | nt | nt
OCCN1CCN(c2ncnc3c2sc2nc(N4CCOCC4)c4c(c23)CCC4)CC1 | nt | 15.4 | nt | -13.1 | nt | 53.1* | -8.2%
O=C(C[C@@H]1CC[C@@H]2[C@H](COC[C@H](O)CN2S(=O)(=O)c2ccccc2)O1)NCc1ccc(-c2ccccc2)cc1 | 0.2 | 18.3 | -1.4 | -7.3 | -0.1 | -0.7 | nt
CN(C)C(=O)[C@H]1[C@H](CO)[C@H]2Cn3c(ccc(C4=CCCC4)c3=O)[C@@H]1N2CC1CCOCC1 | -0.2 | -2.6 | 3.9 | 1.7 | 0.2 | -0.2 | nt
COc1ccc(Cn2cc3c(-c4ccc(F)cc4)nnc-3c3cc(OC)c(OC)cc32)cc1 | 0.3 | -242.5 | 2.9 | 74.4 | 80.5* | 63.9* | 0.3%
CC1CCCCN1CCNC(=O)c1cc2c(=O)n(C)c3ccccc3c2n1C (stereo unspecified) | 0.1 | -2.1 | 4.1 | -2.9 | 0.3 | 56.7* | -23.5%
CO[C@H]1CN(C)C(=O)c2ccc(NC(=O)c3ccccc3F)cc2OC[C@H](C)NC[C@@H]1C | -0.2 | 9.6 | nt | -0.4 | 0.0 | nt | nt
CCNC(=O)c1cc2c(=O)n3cccc(C)c3nc2n(CCc2ccccc2)c1=N | nt | nt | -10.8 | nt | nt | 50.3* | 0.0%
COC(=O)c1ccc(NC(=S)NCCC2=CCCCC2)cc1 | nt | nt | -8.9 | nt | nt | -2.5 | nt
